These results are taken from ChEMBL document CHEMBL1159121, “Synthesis, in vitro structure-activity relationship, and in vivo studies of 2-arylthiazolidine-4-carboxylic acid amides as anticancer agents” (Bioorg Med Chem, 2010).

In series [1] the target is Lysophosphatidic acid receptor 1 (Homo sapiens, UniProt Q92633). Briefly: Agonist activity at LPA1 expressed in human chem1 cells assessed as intracellular calcium mobilization by FLIPR assay. It is filed as functional, cell-based. In outline:
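Chem-1 cells stably transfected with LPA1, LPA3 or LPA5, kept in DMEM/10% FBS; Fluo-4 NW loaded. Compound added as an eight-point fourfold serial dilution (top 10 μM), then incubated 10 min at 25 °C. Ca2+ flux read for 180 s on FLIPR, expressed as percentage activation.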
For orientation: A change in cytosolic calcium serves as a functional read-out for many receptors and channels.

Series [2] is described as follows: Antiproliferative activity against mouse B16-F1 cells after 48 hrs by SRB assay. The class given is functional, cell-based. The note with it: B16-F1, 48 h. In outline: (§1)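 Melanoma lines and control fibroblasts grown at 37 °C, 5% CO2, then exposed to a wide concentration range for 48 h in round-bottom 96-well plates. Fixed with 10% TCA, stained with SRB, protein read at 560 nm. IC50 (50% growth inhibition versus untreated) obtained by nonlinear regression.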
On the technique in general: Sulforhodamine B stains cellular protein and so reports cell mass.

In another series the test system is A-375. Briefly: Antiproliferative activity against human A375 cells after 48 hrs by SRB assay. It is filed as functional, cell-based. The note with it: A-375, 48 h. The method, boiled down:
as §1

A short description of series [3]: Antiproliferative activity against human WM164 cells after 48 hrs by SRB assay. It is filed as functional, cell-based. The note with it: WM164, 48 h. The method, boiled down: as §1
A short description of series [4]: Cytotoxicity against human fibroblasts after 48 hrs by SRB assay. The class given is cell-based. The note with it: Fibroblast. The method, boiled down:
as §1

The nature of series [5]: Selectivity ratio of IC50 for human fibroblasts to IC50 for human melanoma cells. The note with it: human fibroblasts and human melanoma cells, read-out: Ratio IC50. It is filed as ADME.
Another series relates to DU-145. Briefly: Antiproliferative activity against human DU145 cells after 96 hrs by SRB assay. The class given is functional, cell-based. The note with it: DU-145, 96 h. In outline:
(§2)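 Prostate lines in RPMI1640/10% FBS; RH7777 in DMEM/10% FBS. Cells TCA-fixed, stained with 0.4% SRB, absorbance read at 540 nm. IC50 from nonlinear regression of % survival against concentration.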

The test system of a further series is PC-3. Put plainly: Antiproliferative activity against human PC3 cells after 96 hrs by SRB assay. The class given is functional, cell-based. The note with it: PC-3, 96 h.
The subject of series [6] is RH7777. Put plainly: Cytotoxicity against rat RH7777 cells after 96 hrs by SRB assay. It is filed as cell-based. The note with it: RH7777, 96 h. In outline:
as §2

The subject of series [7] is RH7777. Briefly: Selectivity ratio of IC50 for rat RH7777 cells to IC50 for human prostate cancer cells. In outline: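 Ratio of RH7777 IC50 to the mean IC50 over four prostate lines (DU 145, PC-3, LNCaP, PPC-1). Prostate lines grown in RPMI1640/10% FBS and RH7777 in DMEM/10% FBS. Read by SRB (0.4%) at 540 nm; IC50 by nonlinear regression.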
A further series deals with LNCaP. Put plainly: Antiproliferative activity against human LNCAP cells after 96 hrs by SRB assay. The class given is functional, cell-based. In outline: as §2
The test system of the next series is PPC-1. Put plainly: Antiproliferative activity against human PPC1 cells after 96 hrs by SRB assay. It is filed as functional, cell-based. The note with it: PPC-1, 96 h. The method, boiled down:
as §2

Chain of Lysophosphatidic acid receptor 1 (Q92633 whole entry): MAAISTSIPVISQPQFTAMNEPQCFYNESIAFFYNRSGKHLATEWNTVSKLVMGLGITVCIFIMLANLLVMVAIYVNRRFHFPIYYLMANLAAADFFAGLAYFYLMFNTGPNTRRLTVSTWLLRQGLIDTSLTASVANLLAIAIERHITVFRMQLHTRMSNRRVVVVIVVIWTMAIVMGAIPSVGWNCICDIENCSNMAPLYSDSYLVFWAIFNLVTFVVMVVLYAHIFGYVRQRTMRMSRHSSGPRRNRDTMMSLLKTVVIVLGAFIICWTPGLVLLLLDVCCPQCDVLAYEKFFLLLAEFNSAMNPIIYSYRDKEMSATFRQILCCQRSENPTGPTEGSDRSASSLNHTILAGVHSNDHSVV

Regarding `CCCCCCCC/C=C\CCCCCCCC(=O)OC[C@@H](O)COP(=O)(O)O` [LYSOPHOSPHATIDIC ACID], the concentration for a half-maximal effect (EC50) (usually the concentration that produces a half-maximal response) in [1] is 0.031 µM.
With `CCCCCCCCC#CCCCCCCCCCNC(=O)[C@@H]1CSC(c2ccc(NC(C)=O)cc2)N1` (mixture of isomers), the IC50 (in general, the concentration needed to halve the response being measured) in series [2] turned out to be 1.6 µM; with A-375, 2.7 µM; in series [3] it was 1.3 µM; in series [4], 7 µM; in the series with DU-145, 1.8 µM; with PC-3, 2.1 µM. Also, the 50% inhibitory concentration (IC50) in the series with RH7777 [6] is 6.6 µM; in the series on LNCaP, 2 µM; with PPC-1, 0.7 µM. Besides, the selectivity ratio in [5] turned out to be 3.8. In addition, the “Ratio IC50” value in the series with RH7777 [7] is 4.
For `CCCCCCCCCCCCCCCCNC(=O)[C@@H]1CSC(c2ccc(NC(C)=O)cc2)N1C(C)=O` (mixture of isomers), the concentration for half-maximal inhibition (IC50) worked out at 15 µM in series [2]; 12.6 µM in the series on A-375; 20.4 µM in [3]; 57.7 µM in series [4]; 14.9 µM in the series on DU-145; 9 µM with PC-3. The half-inhibitory concentration (IC50) with RH7777 [6] is 13 µM; in the series with LNCaP, 10.6 µM; in the series with PPC-1, 6.8 µM. In [5], the selectivity ratio was found to be 3.6. The “Ratio IC50” value in the series on RH7777 [7] was 1.3.
Consider `CCCCCCCCC/C=C/CCCCCCCNC(=O)[C@@H]1CSC(c2cc(OC)c(OC)c(OC)c2)N1` (mixture of isomers), for which the IC50 worked out at 3.2 µM in series [2]; 1.8 µM in the series on A-375; 1.1 µM in series [3]; 4 µM in series [4]; 0.9 µM in the series on DU-145; 1.2 µM in the series on PC-3. The results for the IC50 in the series with RH7777 [6], with LNCaP and in the series on PPC-1 were 6.8 µM, 0.6 µM and 0.3 µM, respectively. Besides, the selectivity ratio in series [5] stood at 2. For the same molecule, in the series on RH7777 [7], the “Ratio IC50” value came out at 9.1.
For the molecule `CCCCCCCCCCCCCCCCNC(=O)[C@@H]1CSC(c2ccccc2NC(C)=O)N1` (mixture of isomers), the concentration for half-maximal inhibition (IC50) in series [2] was determined as 8 µM; with A-375 it was 9.3 µM; in [3], 3.9 µM; in series [4] it was 27.8 µM; with DU-145, 4.6 µM; in the series on PC-3, 2.7 µM. Moreover, the half-maximal inhibitory concentration (IC50) in the series with RH7777 [6] is 13.2 µM; in the series with LNCaP it was 3.3 µM; in the series on PPC-1, 1.5 µM. Further, the selectivity ratio in series [5] turned out to be 3.9. Besides, the “Ratio IC50” value in the series with RH7777 [7] is listed as 4.4.
Take `CCCCCCCCC/C=C\CCCCCCCNC(=O)[C@@H]1CSC(c2ccccc2)N1` (mixture of isomers): the IC50 in [2] stood at 6 µM; in the series on A-375 it was 4.9 µM; in series [3], 2.4 µM; in series [4] it was 11.6 µM; in the series with DU-145, 1.8 µM; in the series with PC-3, 2.4 µM. Moreover, the IC50 in the series on RH7777 [6] is 8.3 µM; with LNCaP it was 1.6 µM; in the series on PPC-1, 1 µM. Also, the selectivity ratio in series [5] is 2.6. Moreover, the “Ratio IC50” value with RH7777 [7] was 4.9.
